According to ChEMBL document CHEMBL1156920, “Structural analogues of schweinfurthin F: probing the steric, electronic, and hydrophobic properties of the D-ring substructure” (Bioorg Med Chem, 2010):

Assays:
OVCAR-3 = assay: Growth inhibition of human OVCAR-3 cells; assay type: functional
BT-549 = assay: Growth inhibition of human BT549 cells; assay type: functional
PC-3 = assay: Growth inhibition of human PC3 cells; assay type: functional
CCRF-CEM = assay: Growth inhibition of human CCRF-CEM cells; assay type: functional
NCI-H522 = assay: Growth inhibition of human NCI-H522 cells; assay type: functional
HL-60(TB) = assay: Growth inhibition of human HL-60(TB) cells; assay type: functional
786-0 = assay: Growth inhibition of human 786-0 cells; assay type: functional
SF-295 [1] = assay: Growth inhibition of human SF295 cells; assay type: functional
[2] = Cytotoxicity against human NCI60 cells; assay type: functional
SN12C = assay: Growth inhibition of human SN12C cells; assay type: functional
HCC 2998 = assay: Growth inhibition of human HCC2998 cells; assay type: functional
IGROV-1 = assay: Growth inhibition of human IGROV1 cells; assay type: functional
UACC-257 = assay: Growth inhibition of human UACC257 cells; assay type: functional
SR = assay: Growth inhibition of human SR cells; assay type: functional
CAKI-1 = assay: Growth inhibition of human Caki1 cells; assay type: functional
SF-268 = assay: Growth inhibition of human SF268 cells; assay type: functional
MDA-MB-435 = assay: Growth inhibition of human MDA-MB-435 cells; assay type: functional
NCI-H322M = assay: Growth inhibition of human NCI-H322M cells; assay type: functional
HT-29 = assay: Growth inhibition of human HT-29 cells; assay type: functional
TK-10 = assay: Growth inhibition of human TK10 cells; assay type: functional
U-251 = assay: Growth inhibition of human U251 cells; assay type: functional
HOP-92 = assay: Growth inhibition of human HOP92 cells; assay type: functional
HCT-116 = assay: Growth inhibition of human HCT116 cells; assay type: functional
SNB-19 = assay: Growth inhibition of human SNB19 cells; assay type: functional
A549 = assay: Cytotoxicity against human A549 cells after 44 hrs by MTT assay; assay type: functional, cell-based; conditions: A549, 44 h
How it was run: (§1)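 SF-295 cells cultured in RPMI 1640 and A549 cells in F-12, each with 10% FBS, penicillin–streptomycin, amphotericin B and L-glutamine, at 37 °C in 5% CO2. Cells were grown to 60% confluency, then treated for 44 h. Medium was replaced with medium containing 0.06 mg/mL MTT (phenol red-free RPMI for SF-295) for 4 h. Acid/Triton/isopropanol stop solution was added, plates incubated overnight at 37 °C, OD read at 540 and 650 nm, and EC50 calculated.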

SK-MEL-2 = assay: Growth inhibition of human SK-MEL-2 cells; assay type: functional
UO-31 = assay: Growth inhibition of human UO31 cells; assay type: functional
UACC-62 = assay: Growth inhibition of human UACC62 cells; assay type: functional
A498 = assay: Growth inhibition of human A498 cells; assay type: functional
NCI-H460 = assay: Growth inhibition of human NCI-H460 cells; assay type: functional
NCI-H23 = assay: Growth inhibition of human NCI-H23 cells; assay type: functional
EKVX = assay: Growth inhibition of human EKVX cells; assay type: functional
HOP-62 = assay: Growth inhibition of human HOP62 cells; assay type: functional
KM12 = assay: Growth inhibition of human KM12 cells; assay type: functional
RXF 393 = assay: Growth inhibition of human RXF393 cells; assay type: functional
M14 = assay: Growth inhibition of human M14 cells; assay type: functional
LOX IMVI = assay: Growth inhibition of human LOXIMVI cells; assay type: functional
SF-295 [3] = assay: Cytotoxicity against human SF295 cells after 44 hrs by MTT assay; assay type: functional, cell-based; conditions: SF-295, 44 h; how it was run: as §1
NCI/ADR-RES = assay: Growth inhibition of human NCI/ADR-RES cells; assay type: functional
COLO 205 = assay: Growth inhibition of human COLO205 cells; assay type: functional
T47D = assay: Growth inhibition of human T47D cells; assay type: functional
[4] = Growth inhibition of human […] cells; assay type: functional
[5] = read-out: pLC50 (the source's name) (converted)

## COc1cc(/C=C/c2cc(O)c(CCC(C)C)c(O)c2)cc2c1O[C@]1(C)CC[C@@H](O)C(C)(C)[C@H]1C2
OVCAR-3
  GI50: 0.417 µM
  LC50 (50% lethal concentration): 56.2 µM
OVCAR-3; read-out: pTGI (converted)
  TGI: 14.1 µM
BT-549
  GI50: 0.363 µM
BT-549; [5]
  CC50: > 100 µM
BT-549; read-out: pTGI (converted)
  TGI: 28.8 µM
PC-3
  GI50: 0.178 µM
PC-3; [5]
  CC50: > 100 µM
PC-3; read-out: pTGI (converted)
  TGI: 32.4 µM
CCRF-CEM
  GI50: 0.148 µM
CCRF-CEM; [5]
  CC50: > 100 µM
CCRF-CEM; read-out: pTGI (converted)
  TGI: 18.6 µM
NCI-H522
  GI50: 1.32 µM
  LC50 (50% lethal concentration): > 100 µM
NCI-H522; read-out: pTGI (converted)
  TGI: 24 µM
HL-60(TB)
  GI50: 0.251 µM
HL-60(TB); [5]
  CC50: > 100 µM
HL-60(TB); read-out: pTGI (converted)
  TGI: 38.9 µM
786-0
  GI50: 0.0102 µM
  LC50: 2.88 µM
786-0; read-out: pTGI (converted)
  TGI: 0.0537 µM
SF-295 [1]
  GI50: 0.0331 µM
  LC50: 66.1 µM
SF-295 [1]; read-out: pTGI (converted)
  TGI: 1.35 µM
[2]
  GI50: 0.29 µM
SN12C
  GI50: 0.741 µM
  LC50: > 100 µM
SN12C; read-out: pTGI (converted)
  TGI: 36.3 µM
HCC 2998
  GI50: 0.794 µM
  LC50: 38 µM
HCC 2998; read-out: pTGI (converted)
  TGI: 10.5 µM
IGROV-1
  GI50: 0.513 µM
  LC50: > 100 µM
IGROV-1; read-out: pTGI (converted)
  TGI: 46.8 µM
UACC-257
  GI50: 3.39 µM
  LC50: 64.6 µM
UACC-257; read-out: pTGI (converted)
  TGI: 21.9 µM
SR
  GI50: 0.0891 µM
  LC50: > 100 µM
SR; read-out: pTGI (converted)
  TGI: 10.5 µM
CAKI-1
  GI50: 0.0708 µM
  LC50: > 100 µM
CAKI-1; read-out: pTGI (converted)
  TGI: 17.8 µM
SF-268
  GI50: 0.214 µM
  LC50: 39.8 µM
SF-268; read-out: pTGI (converted)
  TGI: 11.5 µM
MDA-MB-435
  GI50: 0.501 µM
  LC50: > 100 µM
MDA-MB-435; read-out: pTGI (converted)
  TGI: 24 µM
NCI-H322M
  GI50: 0.933 µM
NCI-H322M; read-out: pTGI (converted)
  TGI: 28.8 µM
HT-29
  GI50: 0.813 µM
  LC50 (50% lethal concentration): 97.7 µM
HT-29; read-out: pTGI (converted)
  TGI: 4.47 µM
TK-10
  GI50: 6.31 µM
  LC50: 74.1 µM
TK-10; read-out: pTGI (converted)
  TGI: 25.1 µM
U-251
  GI50: 0.0631 µM
  LC50: 37.2 µM
U-251; read-out: pTGI (converted)
  TGI: 12.9 µM
HOP-92
  GI50: 1.51 µM
  LC50: > 100 µM
HOP-92; read-out: pTGI (converted)
  TGI: 24 µM
HCT-116
  GI50: 0.0468 µM
HCT-116; [5]
  CC50: 47.9 µM
HCT-116; read-out: pTGI (converted)
  TGI: 8.13 µM
SNB-19
  GI50: 0.372 µM
A549
  EC50: 4.2 µM
SK-MEL-2
  GI50: 4.47 µM
SK-MEL-2; read-out: pTGI (converted)
  TGI: 33.1 µM
UO-31
  GI50: 0.0468 µM
UO-31; [5]
  CC50: 74.1 µM
UO-31; read-out: pTGI (converted)
  TGI: 2.4 µM
UACC-62
  GI50: 0.195 µM
UACC-62; [5]
  CC50: 32.4 µM
UACC-62; read-out: pTGI (converted)
  TGI: 7.08 µM
A498
  GI50: 0.158 µM
  LC50: 36.3 µM
A498; read-out: pTGI (converted)
  TGI: 6.31 µM
NCI-H460
  GI50: 0.0661 µM
  LC50: 51.3 µM
NCI-H460; read-out: pTGI (converted)
  TGI: 1.78 µM
NCI-H23
  GI50: 1.29 µM
  LC50: 81.3 µM
NCI-H23; read-out: pTGI (converted)
  TGI: 19.5 µM
EKVX
  GI50: 0.447 µM
  LC50: > 100 µM
EKVX; read-out: pTGI (converted)
  TGI: 17.4 µM
HOP-62
  GI50: 0.0513 µM
  LC50: 13.8 µM
HOP-62; read-out: pTGI (converted)
  TGI: 0.603 µM
KM12
  GI50: 0.275 µM
  LC50: 28.8 µM
KM12; read-out: pTGI (converted)
  TGI: 5.25 µM
RXF 393
  GI50: 0.01 µM
RXF 393; [5]
  CC50: 8.32 µM
RXF 393; read-out: pTGI (converted)
  TGI: 0.0891 µM
M14
  GI50: 0.245 µM
M14; [5]
  CC50: 30.9 µM
M14; read-out: pTGI (converted)
  TGI: 0.24 µM
LOX IMVI
  GI50: 0.0708 µM
  LC50: 5.89 µM
LOX IMVI; read-out: pTGI (converted)
  TGI: 1.78 µM
SF-295 [3]
  EC50: 0.4 µM
NCI/ADR-RES
  GI50: 2.34 µM
NCI/ADR-RES; [5]
  CC50: > 100 µM
NCI/ADR-RES; read-out: pTGI (converted)
  TGI: 47.9 µM
COLO 205
  GI50: 0.891 µM
  LC50: > 100 µM
COLO 205; read-out: pTGI (converted)
  TGI: 12.3 µM
T47D
  GI50: 2.04 µM
T47D; [5]
  CC50: > 100 µM
[4]
  GI50: 0.0174 µM
  LC50: > 100 µM
